Screening results deposited in PubChem BioAssay by several laboratories.
Only some compounds are listed: those with a hit (about 2.1% of all), similar ones and a draw of the others.
Hck-Nef inh: human Hck-Nef kinase inhibition; actives 0.68% (n = 220,000); inhibition, % at 20 µM; P08631; Recombinant Hck-YEEI plus Nef, Z-Lyte FRET kinase assay;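 active = Hck-Nef kinase inhibition above about 50%, limit read from the data; inactive = inhibition below that limit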;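 also: 0% = DMSO with Hck plus Nef and 100% = Hck alone without Nef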
p-CIP stab down: lowers stability of the mouse p/CIP coactivator protein; F442A p/CIP-EGFP cells, EGFP fluorescence, 16 h; decrease of EGFP signal, % at 10 µM; actives 0.01% (n = 290,000); AID 1984;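 active = EGFP signal decrease of at least 30% at 10 µM or well 3 SD below plate mean, unless failing retest; inactive = the rest, including hits failing retest or dose response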
Runt-CBFb FRET: inhibitors of human RUNX1 Runt domain binding to CBFb; Cerulean-Runt/Venus-CBFb FRET ratio 530/480, 1 h; inhibition, % at 20 µM; actives 0.46% (n = 220,000); AID 1496;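 active = inhibition over about 50% at 20 µM in the single-dose screen, limit read from the data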;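 also: 0% = DMSO wells and 100% = excess unlabeled CBFb competitor control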
Target sequence (Q01196 whole entry, looked up, the tested form may be a part): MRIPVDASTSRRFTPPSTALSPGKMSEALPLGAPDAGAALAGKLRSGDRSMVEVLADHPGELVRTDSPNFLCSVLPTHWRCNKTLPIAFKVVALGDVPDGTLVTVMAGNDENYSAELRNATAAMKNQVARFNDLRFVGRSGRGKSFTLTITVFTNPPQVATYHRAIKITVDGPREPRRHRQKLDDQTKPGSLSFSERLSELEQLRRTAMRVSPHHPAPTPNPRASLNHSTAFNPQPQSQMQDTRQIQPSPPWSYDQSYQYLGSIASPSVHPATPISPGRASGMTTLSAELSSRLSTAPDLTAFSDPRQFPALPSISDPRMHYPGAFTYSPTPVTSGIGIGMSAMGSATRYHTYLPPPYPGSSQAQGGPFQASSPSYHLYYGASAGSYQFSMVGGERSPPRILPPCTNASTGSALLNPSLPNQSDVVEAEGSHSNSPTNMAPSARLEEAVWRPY
Target sequence (Q13951 whole entry, looked up, the tested form may be a part): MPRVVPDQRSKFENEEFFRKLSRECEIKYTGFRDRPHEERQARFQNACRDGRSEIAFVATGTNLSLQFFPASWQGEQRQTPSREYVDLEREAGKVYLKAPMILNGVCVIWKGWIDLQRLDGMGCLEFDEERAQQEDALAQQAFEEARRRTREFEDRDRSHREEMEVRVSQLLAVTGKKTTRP
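test system = Cerulean-Runt domain fusion protein, energy donor | probe or stimulus = Venus-CBFb binding partner, 100 nM | incubation = two 1 h room-temperature incubations shielded from light | detection = fluorescence energy transfer, 422 nm excitation, 530/480 nm emission | measure = loss of energy transfer signal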
Runt-SMMHC FRET: inhibitors of human RUNX1 Runt domain binding to CBFb-SMMHC | Q01196+Q13951 | Cerulean-Runt/Venus-CBFb-SMMHC FRET ratio 530/480, 1 h | inhibition, % at 20 µM | actives 0.74% (n = 220,000);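 active = mean inhibition across duplicate retests at 20 µM reaching about 50%, limit read from the data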;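 also: 0% = DMSO wells and 100% = wells with excess untagged CBFb-SMMHC; inhibitors lower the FRET ratio by blocking Runt binding to CBFb-SMMHC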
RanGTP-Impb inh: disruptors of Ran-importin-beta complex formation – biochemical, FRET, CFP-Ran, YFP-importin-beta, homogeneous, primary screen; cell-free CFP-Ran/YFP-importin-beta FRET ratio; actives 1.1% (n = 300,000); inhibition, % (test concentration not listed);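 active = more than half of the replicate wells show a fall in the fluorescence ratio signal beyond about 16%, limit read from the data, passing the limit was not always enough; inconclusive = exactly half of the replicate wells pass the set limit; inactive = fewer than half of replicates pass the limit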;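 also: 0% = DMSO wells and 100% = Ran loaded with GDP instead of GTP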
Pemphigus Ab inh: inhibitors of pemphigus antibody binding to human desmoglein-3 | P32926 | DSG3-coupled beads, scFv-anti-DSG3-GFP binding, flow cytometry; active compounds read low | binding (percent of control), % at 10 µM | actives 0.48% (n = 310,000);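 active = binding more than 3 SD below its plate's average and above zero; inconclusive = below that plate limit but binding exactly zero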;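 also: hits lower antibody fragment binding to DSG3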
YIC FRET counter: counter-screen: alters YIC FRET probe signal | shares compounds with RanGTP-Impb inh | Purified YIC probe, intramolecular FRET ratio YFP/CFP | IC50, µM | actives 40% (n = 1,000);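 active = fitted half-maximal inhibitory concentration no more than tenfold above the top dose tested; inconclusive = flat fit with 30 to 70% activity, or poor fit; inactive = half-maximal concentration beyond tenfold above the top dose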
Active calls of the source: *; ? = inconclusive; . = not tested or not shown.

SMILES	Hck-Nef inh	p-CIP stab down	Runt-CBFb FRET	Runt-SMMHC FRET	RanGTP-Impb inh	Pemphigus Ab inh	YIC FRET counter
Oc1c(C(Nc2nc3ccccc3s2)c2ccco2)ccc2cccnc12 (configuration not stated)	0	-4	7	4	22*	94	>50
CC(C)(C)CN1CCC(n2nccc2NC(=O)c2ccccc2Cl)CC1	.	-11	.	.	20*	101	>50
O=c1cn[nH]c2ccccc12	7	13	2	-10	21*	90	>50
COc1cc(C2NC(=O)CCC2[N+](=O)[O-])cc(Br)c1OC (configuration not stated)	.	-1	.	.	-3	96	.
CC1Cc2cc(/C(O)=C3/C(=O)C(=O)N(Cc4ccncc4)C3c3ccc(N(C)C)cc3)ccc2O1 (configuration not stated)	.	2	.	.	22*	111	>50
COC(=O)c1ccc(C(=O)OC)c(NC(=S)N2CC(C)CC(C)C2)c1 (configuration not stated)	8	-4	14	29	?	96	.
O=C(NC1CCCCC1)c1cccnc1Sc1ccccc1	.	1	.	.	-2	127	.
N=c1oc2ccccc2cc1C(=O)Nc1ccccc1	.	-20	.	.	3	103	.
Cc1cc(-c2nc3ncccc3o2)ccc1NC(=S)NC(=O)C(C)C	-18	-6	3	0	-2	54*	.
COc1ccc(Cn2c(O)c(C=Nc3ccc(OC)cc3)c3ccccc3c2=O)cc1	2	-13	-166	-25	29*	100	>26
Cc1cccc(NS(=O)(=O)c2ccc(C(=O)N3CCCCCC3)cc2)c1C	.	.	.	.	17*	104	>50
CN(CC(=O)Nc1ccc(Cl)cc1)C(=O)CNC(=O)c1ccc(Br)o1	.	.	.	.	?	101	.
O=C(O)c1cccc(OS(=O)(=O)c2cc(Br)ccc2Br)c1	.	.	.	.	.	96	.
Cc1nn(C)c(Oc2ccc(Cl)cc2)c1C(=O)O	2	3	0	4	23*	100	>50
COc1ccc(NC(=O)N2CCCCCC2)cc1	0	-11	0	3	21*	.	>50
O=C(CN1CCOCC1)NNc1c2ccccc2nc2ccccc12	12	9	13	8	19*	.	>50
CCN(Cc1nc2ccccc2c(=O)[nH]1)C(=O)c1cccc(S(=O)(=O)N2CCc3ccccc32)c1	.	.	.	.	.	113	.
Cc1nnc(Sc2nc3c(c(=O)n(C)c(=O)n3C)n2Cc2ccccc2Cl)s1	9	.	.	.	17*	99	>50
COc1ccc(-n2cnc3cc(NCc4cccs4)ccc32)cc1	12	1	-1	1	19*	.	>50
C/C(=N\OCC(=O)OCC(=O)NC(=O)c1ccccc1)c1ccc2c(c1)OCO2	.	.	.	.	17*	92	>50
Cn1c(SCC(=O)NCCc2ccccc2)ncc(C(=O)Nc2ccc(F)cc2)c1=O	.	.	.	.	.	95	.
COc1ccc(S(=O)(=O)N2CCN(CC(=O)Nc3ccccc3OC)CC2)cc1	.	7	.	.	0	75*	.
O=C(c1cc2c(=O)n3ccccc3nc2s1)N1CCN(Cc2ccccc2)CC1	.	-2	.	.	21*	117	>50
O=C(CCn1nnc2ccccc21)OCC(=O)c1ccc(F)cc1	.	2	.	.	1	126	.
CCCn1c(=O)c(C(=O)NCC2CCCO2)c(O)c2ccccc21 (configuration not stated)	1	-14	-2	-2	4	96	.
CCN(CC)Cc1c(CC(C)C)oc(C)c1C(=O)O	0	10	3	-4	21*	99	>50
COC(=O)C1=CN(CC2CCCO2)C=C(C(=O)OC)C1c1cccc(O)c1 (configuration not stated)	71*	-4	76*	87*	28*	.	20*
